{
  "source": "paper PMC4361903",
  "about": "(Blood, 2010)",
  "key": {"Syk (platelet)": {"target": "Syk (platelet) (UniProt P43405)", "assay": "biotinylated peptide pull-down, Syk blot", "conditions": "reference: pY7 31-mer peptide; sites T9"}, "[1]": {"target": "dually phosphorylated peptide based on the human FcRγ-chain ITAM, biotinylated (human) (UniProt P30273)", "sequence (P30273 54-82)": "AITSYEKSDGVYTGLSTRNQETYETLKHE", "assay": "SPR"}, "[2]": {"tested_on": "GPVI and FcRγ-chain with mutated C-terminal ITAM tyrosine", "type": "cell-based", "conditions": "10 μg/ml collagen, 6 hrs, 37°C; three separate experiments", "method_in_brief": "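DT40 chicken B-cells (RPMI, 10% FBS, 1% chicken serum, 50μM β-mercaptoethanol) electroporated (350V, 500μF) with 2μg/ml each of GPVI and Myc-tagged FcRγ construct, 20μg NFAT-luciferase reporter and 2μg pEF6-lacZ. Live cells counted by trypan blue 20 h post-transfection. Luciferase normalised to β-galactosidase (triplicate readings), expressed as % wild-type response. Surface expression checked by anti-Myc flow cytometry.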"}, "GPVI": {"tested_on": "GPVI", "conditions": "cross-linking of GPVI; ref [8],[9]; cited from earlier work"}, "Syk C-SH2 domain": {"target": "Syk C-SH2 domain (Homo sapiens, UniProt P43405)", "assay": "Surface plasmon resonance, binding of Syk C-SH2 to immobilised peptide", "conditions": "SPR, 25°C, pH 7.4, SH2 domain 0-80μM"}, "[3]": {"target": "tandem SH2 domains of Syk (Homo sapiens, UniProt P43405)", "assay": "Surface plasmon resonance, binding of Syk tandem SH2 to immobilised peptide", "conditions": "SPR, 25°C, pH 7.4, SH2 domains 0-80μM"}, "Syk N-SH2 domain": {"target": "Syk N-SH2 domain (Homo sapiens, UniProt P43405)", "assay": "Surface plasmon resonance, binding of Syk N-SH2 to immobilised peptide", "conditions": "SPR, 25°C, pH 7.4, SH2 domain 0-80μM"}, "[4]": {"tested_on": "single C-terminal SH2 domain of Syk", "assay": "Tryptophan fluorescence titration, Syk C-terminal SH2", "type": "binding", "conditions": "same concentration range as tandem SH2 titration; pH 7.5"}, "[5]": {"target": "Syk tandem SH2 domains (GST fusion protein)", "assay": "other fluorescence titration"}, "CLEC-2": {"tested_on": "CLEC-2", "conditions": "cross-linking of CLEC-2; ref [4],[6]; cited from earlier work"}},
  "note": "Where no end group is shown, it is not given here. [ ]: non-standard residue; d: D form. pY = N[C@@H](Cc1ccc(OP(=O)(O)O)cc1)C(=O)O",
  "data": [
    {"molecule": "CLEC-2 cytoplasmic tail, 1-31 (from UniProt Q9P126) pY7 pT9 31-mer peptide", "values": [
      {"measurement": "binding against the reference", "setting": "Syk (platelet)", "result": "same"}
    ]},
    {"molecule": "Syk C-terminal SH2 domain (GST fusion protein) (domain or fragment)", "values": [
      {"measurement": "Kd", "setting": "[1]", "result": 1.7, "unit": "µM"}
    ]},
    {"molecule": "Syk N-terminal SH2 domain (GST fusion protein) (domain or fragment)", "values": [
      {"measurement": "Kd", "setting": "[1]", "result": 19.7, "unit": "µM"}
    ]},
    {"molecule": "Syk tandem SH2 domains (GST fusion protein) (domain or fragment)", "values": [
      {"measurement": "Kd", "setting": "[1]", "result": 0.02, "unit": "µM"}
    ]},
    {"molecule": "collagen", "values": [
      {"measurement": "NFAT activation by collagen, C-terminal ITAM tyrosine mutant", "setting": "[2]", "result": "abolished"},
      {"measurement": "phosphorylation of FcRγ-chain ITAM tyrosines", "setting": "GPVI", "result": "Src kinase-dependent phosphorylation of two conserved tyrosines"}
    ]},
    {"molecule": "non-phosphorylated CLEC-2 peptide: corresponding nonphosphorylated 13 amino acid peptide (MQDEDGYITLNIK; also: biotin, end not given here)", "values": [
      {"measurement": "detectable binding, C-SH2", "setting": "Syk C-SH2 domain", "result": "No detectable binding"},
      {"measurement": "detectable binding, tandem SH2", "setting": "[3]", "result": "No detectable binding"},
      {"measurement": "detectable binding, N-SH2", "setting": "Syk N-SH2 domain", "result": "No detectable binding"}
    ]},
    {"molecule": "tyrosine phosphorylated CLEC-2 peptide: phosphorylated peptide based on the first 13 amino acids of the CLEC-2 tail, which includes the conserved MQDEDGYxxL sequence (MQDEDG[pY]ITLNIK; also: biotin, end not given here)", "values": [
      {"measurement": "binding to single C-terminal SH2 domain, tryptophan fluorescence", "setting": "[4]", "result": "unable to detect binding"}
    ]},
    {"molecule": "MQDEDG[pY]ITLNIK (also: biotinylated, end not given here)", "values": [
      {"measurement": "Kd", "setting": "[5]", "result": 5.7, "unit": "µM"}
    ]},
    {"molecule": "podoplanin: transmembrane protein podoplanin (protein, UniProt Q86YL7 23-162, looked up) Podoplanin: ASTGQPEDDTETTGLEGGVAMPGAEDDVVTPGTSEDRYKSGLTTLVATSVNSVTGIRIEDLPTSESTVHAQEQSPSATASNVATSHSTEKVDGDTQTTVEKDGLSTVTLVGIIVGVLLAIGFIGAIIVVVMRKMSGRYSP", "values": [
      {"measurement": "platelet aggregation and secretion", "setting": "CLEC-2", "result": "powerful platelet aggregation and secretion"}
    ]}
  ]
}
